Laboratory results from ChEMBL document CHEMBL4814013, “Scaffold repurposing of fendiline: Identification of potent KRAS plasma membrane localization inhibitors” (Eur J Med Chem, 2021).
pIC50: −log10 of the molar value. Activity calls are given as the source filed them. The calls are words filed in the database; no cut-off is given here.

Columns and labels:
[1] = Inhibition of ASM in dog MDCK cells co-expressing recombinant full length mGFP-tagged KRAS G12V mutant and mCherry-CAAX assessed as reduction in plasma membrane localization of KRAS mutant incubated for 48 hrs by confocal microscopic analysis; assay type: cell membranes, Canis lupus familiaris
Summary of the method: (§1)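 MDCK cells stably co-expressing mGFP-KRAS G12V or mGFP-LactC2 with mCherry-CAAX (HRAS 179–189 C181S/C184S) grown on coverslips in DMEM/10% FBS. Treated 48 h with 0.1% DMSO or graded drug, fixed in 4% paraformaldehyde, then quantitative confocal imaging. Mislocalization scored as the Manders fraction of mCherry-CAAX co-localizing with the GFP probe. IC50 and Emax from three independent experiments.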

MDCK [2] = assay: Cytotoxicity against dog MDCK cells at 30 uM; assay type: functional, cell-based; settings: Canis lupus familiaris
MDCK [3] = assay: Inhibition of ASM in dog MDCK cells co-expressing recombinant full length mGFP-tagged KRAS G12V mutant and mCherry-CAAX assessed as reduction in plasma membrane localization of KRAS mutant incubated for 48 hrs by confocal microscopic analysis relative to control; assay type: cell membranes; settings: Canis lupus familiaris; summary of the method: as §1
[4] = Antiproliferative activity against human MPANC96 cells expressing KRAS mutant assessed as reduction in cell growth incubated for 72 hrs by CyQuant proliferation assay; assay type: functional, cell-based; settings: MPANC96, 72 h
Summary of the method: (§2)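 Cells seeded in 96-well plates; after 24 h fresh growth medium with 0.1% DMSO vehicle or drug added (highest dose 30 µM for cancer lines), grown 72 h at 37 °C, 5% CO2. Live cell number measured by CyQUANT fluorescence. IC50 from three independent experiments. MEFs were isogenic lines carrying oncogenic BRAF or KRAS.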

SK-CO-1 = assay: Antiproliferative activity against human SK-CO-1 cells expressing mutant KRAS assessed as reduction in cell growth incubated for 72 hrs by CyQuant proliferation assay; assay type: functional, cell-based; settings: SK-CO-1, 72 h; summary of the method: as §2
HEC-1B cell line = assay: Antiproliferative activity against human HEC-1B cells expressing mutant KRAS assessed as reduction in cell growth incubated for 72 hrs by CyQuant proliferation assay; assay type: functional, cell-based; summary of the method: as §2
MDCK [5] = assay: Inhibition of ASM in dog MDCK cells co-expressing recombinant full length mGFP-tagged KRAS G12V mutant and mCherry-CAAX assessed as reduction in plasma membrane localization of KRAS mutant at 1 uM incubated for 48 hrs followed by incubation with recombinant ASM in continued presence of compound for 60 mins by confocal microscopic analysis; assay type: cell membranes; settings: Canis lupus familiaris, time 49.0 hrs
Summary of the method: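 MDCK cells stably co-expressing mGFP-KRAS G12V and mCherry-CAAX seeded on glass coverslips and grown 48 h with or without compound. Medium then replaced with fresh medium containing 2 units/mL recombinant ASM, drug continued, for 60 min. Cells mounted in mowiol and imaged by confocal microscopy. Mislocalization scored by Manders coefficient.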

KLE = assay: Antiproliferative activity against human KLE cells expressing wild type KRAS assessed as reduction in cell growth upto 30 uM incubated for 72 hrs by CyQuant proliferation assay; assay type: functional, cell-based; settings: dose microM <=30, time 72.0 hrs; summary of the method: as §2
MDCK [6] = assay: Reduction in expression of human GFP-tagged ASM transfected in dog MDCK cells at 5 uM incubated for 48 hrs by western blot analysis; assay type: functional, cell-based; settings: Canis lupus familiaris
Summary of the method: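 SMPD1-GFP-expressing MDCK cells treated 48 h with 5 µM compound, washed in cold PBS and lysed in Tris pH 7.5 buffer with NaF, EGTA, DTT, vanadate, 1% NP40 and protease inhibitors. 20 µg of protein resolved by SDS-PAGE and immunoblotted. Signals detected by enhanced chemiluminescence and quantified by densitometry.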

[7] = target: T1, Sphingomyelin phosphodiesterase (Homo sapiens) (UniProt P17405); assay: Inhibition of human GFP-tagged ASM expressed in dog MDCK cells using sphingomyelin as substrate at 5 uM incubated for 48 hrs by Amplex Red dye based fluorescence analysis; assay type: cell-based
T1 sequence (whole entry): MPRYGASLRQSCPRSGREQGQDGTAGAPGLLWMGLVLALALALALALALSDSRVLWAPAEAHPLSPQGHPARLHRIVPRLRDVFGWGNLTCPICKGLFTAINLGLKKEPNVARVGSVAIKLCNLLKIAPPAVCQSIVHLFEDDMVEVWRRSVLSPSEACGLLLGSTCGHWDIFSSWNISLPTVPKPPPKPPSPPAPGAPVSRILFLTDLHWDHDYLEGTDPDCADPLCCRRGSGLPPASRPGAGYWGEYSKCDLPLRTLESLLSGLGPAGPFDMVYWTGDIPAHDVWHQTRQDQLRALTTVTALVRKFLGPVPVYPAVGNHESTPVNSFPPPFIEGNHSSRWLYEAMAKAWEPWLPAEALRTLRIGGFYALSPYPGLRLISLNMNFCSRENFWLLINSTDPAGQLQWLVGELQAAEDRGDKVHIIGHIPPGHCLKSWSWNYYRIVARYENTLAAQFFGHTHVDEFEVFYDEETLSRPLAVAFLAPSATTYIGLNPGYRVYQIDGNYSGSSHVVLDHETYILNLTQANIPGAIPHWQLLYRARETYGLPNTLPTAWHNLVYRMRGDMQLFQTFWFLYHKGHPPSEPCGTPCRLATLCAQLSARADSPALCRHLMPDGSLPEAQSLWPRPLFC
Summary of the method: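 MDCK cells stably expressing human SMPD1-GFP treated 48 h at 5 µM. Whole-cell lysate, made without DTT, mixed with 50 mM sodium acetate pH 5.0 plus sphingomyelin and held 1 h at 37 °C. pH then raised to 7.4 with Amplex Red mix (100 µM Amplex Red, 2 U/mL HRP, 0.2 U/mL choline oxidase, 8 U/mL alkaline phosphatase, 100 mM Tris pH 8.0), 60 min at 37 °C. Fluorescence read at Ex 540/Em 590 nm. Controls: 0.1 U/mL SMase (positive), buffer alone (negative).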

Ishikawa = assay: Antiproliferative activity against human Ishikawa cells expressing wild type KRAS assessed as reduction in cell growth incubated for 72 hrs by CyQuant proliferation assay; assay type: functional, cell-based; summary of the method: as §2
[8] = Antiproliferative activity against human MOH cells expressing KRAS mutant assessed as reduction in cell growth incubated for 72 hrs by CyQuant proliferation assay; assay type: functional, cell-based; summary of the method: as §2
NCI-H1975 = assay: Antiproliferative activity against human NCI-H1975 cells expressing wild type KRAS assessed as reduction in cell growth incubated for 72 hrs by CyQuant proliferation assay; assay type: functional, cell-based; settings: NCI-H1975, 72 h; summary of the method: as §2
MDCK [9] = assay: Inhibition of ASM in dog MDCK cells co-expressing recombinant full length GFP-tagged LactC2 and mCherry-CAAX assessed as reduction in plasma membrane localization of LactC2 incubated for 48 hrs by confocal microscopic analysis; assay type: cell membranes; settings: Canis lupus familiaris; summary of the method: as §1
ESS-1 = assay: Antiproliferative activity against human ESS-1 cells expressing wild type KRAS assessed as reduction in cell growth upto 30 uM incubated for 72 hrs by CyQuant proliferation assay; assay type: functional, cell-based; settings: dose microM <=30, time 72.0 hrs; summary of the method: as §2
MIA PaCa-2 = assay: Antiproliferative activity against human MIA PaCa-2 cells expressing KRAS mutant assessed as reduction in cell growth incubated for 72 hrs by CyQuant proliferation assay; assay type: functional, cell-based; settings: MIA PaCa-2, 72 h; summary of the method: as §2
MEF [10] = assay: Antiproliferative activity against mouse MEF cells expressing KRAS G12V mutant assessed as reduction in cell growth incubated for 72 hrs by CyQuant proliferation assay; assay type: functional, cell-based; summary of the method: as §2
Caco-2 = assay: Antiproliferative activity against human Caco-2 cells expressing wild type KRAS assessed as reduction in cell growth incubated for 72 hrs by CyQuant proliferation assay; assay type: functional, cell-based; settings: Caco-2, 72 h; summary of the method: as §2
MEF [11] = assay: Cytotoxicity against mouse MEF cells expressing BRAF V600E mutant and wild type KRAS assessed as reduction in cell growth incubated for 72 hrs by CyQuant proliferation assay; assay type: functional, cell-based; summary of the method: as §2
NCI-H522 = assay: Antiproliferative activity against human NCI-H522 cells expressing wild type KRAS assessed as reduction in cell growth incubated for 72 hrs by CyQuant proliferation assay; assay type: functional, cell-based; settings: NCI-H522, 72 h; summary of the method: as §2
BXPC-3 = assay: Antiproliferative activity against human BXPC-3 cells expressing wild type KRAS assessed as reduction in cell growth incubated for 72 hrs by CyQuant proliferation assay; assay type: functional, cell-based; settings: BXPC-3, 72 h; summary of the method: as §2
MEF [12] = assay: Antiproliferative activity against mouse MEF cells expressing KRAS G12D mutant assessed as reduction in cell growth incubated for 72 hrs by CyQuant proliferation assay; assay type: functional, cell-based; summary of the method: as §2
Caenorhabditis elegans = assay: In vivo inhibition of KRAS signaling in Caenorhabditis elegans lin-1 L1 harboring let60 […] mutant assessed as reduction in multi-vulva phenotype measured after 4 to 5 days culturing in buffer containing Escherichia coli OP50 by DIC/Nomarski microscopic analysis; assay type: functional, organism-based; settings: dose 0.1-30 µM, time 4-5 day
Summary of the method: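 let-60 (n1046) or lin-1 L1 larvae cultured in M9 buffer with E. coli OP50 plus DMSO vehicle or compound at 0.1, 0.3, 1, 3, 10 or 30 µM. After 4–5 days, adults were scored for multi-vulva by DIC/Nomarski microscopy.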

NCI-H1299 = assay: Antiproliferative activity against human NCI-H1299 cells expressing wild type KRAS assessed as reduction in cell growth incubated for 72 hrs by CyQuant proliferation assay; assay type: functional, cell-based; settings: NCI-H1299, 72 h; summary of the method: as §2

## C[C@H](c1ccc(F)cc1)N(CC=C(c1ccccc1)c1ccccc1)CCN1CCN(C)CC1
[1]
  pIC50: 5.82
MDCK [2]
  Activity: Active
MDCK [3]
  Emax: 0.83

## COc1ccc([C@@H](C)N(CC=C(c2ccccc2)c2ccccc2)CCN2CCNC(=O)C2)cc1
[1]
  pIC50: 5.11
MDCK [2]
  Activity: inactive
MDCK [3]
  Emax: 0.81

## COc1ccc([C@@H](C)N(CC=C(c2ccccc2)c2ccccc2)CCF)cc1
[1]
  pIC50: 5.00
MDCK [2]
  Activity: inactive
MDCK [3]
  Emax: 0.52

## C=CCN(CC=C(c1ccccc1)c1ccccc1)[C@H](C)c1ccc(OC)cc1
[1]
  pIC50: 4.89
MDCK [2]
  Activity: inactive
MDCK [3]
  Emax: 0.47

## C[C@H](c1ccc(Cl)cc1)N(CC=C(c1ccccc1)c1ccccc1)CCN1CCN(C)CC1
[1]
  pIC50: 5.42
MDCK [2]
  Activity: Active
MDCK [3]
  Emax: 0.7

## COc1ccc([C@@H](C)N(CC=C(c2ccccc2)c2ccccc2)CC(=O)N2CCN(C)CC2)cc1
[1]
  pIC50: 5.96
MDCK [2]
  Activity: inactive
MDCK [3]
  Emax: 0.73

## COc1ccc([C@@H](C)N(CC=C(c2ccccc2)c2ccccc2)CCN2CCNCC2)cc1
[1]
  pIC50: 5.89
MDCK [2]
  Activity: Active
MDCK [3]
  Emax: 0.86

## C[C@H](c1ccc([N+](=O)[O-])cc1)N(CC=C(c1ccccc1)c1ccccc1)CCN1CCN(C)CC1
[1]
  pIC50: 5.28
MDCK [2]
  Activity: Active
MDCK [3]
  Emax: 0.62

## COc1ccc([C@@H](C)N(CC=C(c2ccccc2)c2ccccc2)CCN2CCN(C)CC2)cc1
[4]
  pIC50: 5.38
[1]
  pIC50: 7.00
SK-CO-1
  pIC50: 5.48
MDCK [2]
  Activity: Active
HEC-1B cell line
  pIC50: 5.48
MDCK [5]
  inhibition: inactive
KLE
  Activity: inactive
MDCK [6]
  inhibition: Active
[7]
  inhibition: Active
Ishikawa
  pIC50: < 4.52
[8]
  pIC50: 5.43
NCI-H1975
  pIC50: < 4.52
MDCK [9]
  inhibition: Active
ESS-1
  Activity: inactive
MIA PaCa-2
  pIC50: 5.52
MEF [10]
  pIC50: 5.57
Caco-2
  pIC50: 5.29
MEF [11]
  pIC50: 5.12
NCI-H522
  pIC50: 4.55
BXPC-3
  pIC50: 5.24
MEF [12]
  pIC50: 5.43
Caenorhabditis elegans
  inhibition: Dose-Dependent Effect
NCI-H1299
  pIC50: 5.09
MDCK [3]
  Emax: 0.75

## COc1ccc([C@@H](C)N(CC=C(c2ccccc2)c2ccccc2)CCN2CCC2)cc1
[1]
  pIC50: 6.30
MDCK [2]
  Activity: Active
MDCK [3]
  Emax: 0.69

## COc1ccc([C@@H](C)N(C)CC=C(c2ccccc2)c2ccccc2)cc1
[1]
  pIC50: 5.48
MDCK [2]
  Activity: inactive
MDCK [3]
  Emax: 0.75

## C=CCN(CCN1CCN(C)CC1)[C@H](C)c1ccc(OC)cc1
[1]
  pIC50: 4.23
MDCK [2]
  Activity: inactive
MDCK [3]
  Emax: 0.76

## COc1cccc([C@@H](C)N(CC=C(c2ccccc2)c2ccccc2)CCN2CCN(C)CC2)c1
[1]
  pIC50: 5.55
MDCK [2]
  Activity: Active
MDCK [3]
  Emax: 0.75
